Results on three compounds are retold here after ChEMBL document CHEMBL1134691, “3-Phenyl-5-acyloxymethyl-2H,5H-furan-2-ones: synthesis and biological activity of a novel group of potential antifungal drugs” (2001).

As usually defined, the MIC is the smallest concentration in the dilution series that meets the test's criterion for growth inhibition.

Structures are written as SMILES. Converted amounts (≈) assume the structure as drawn. Where only a bound is given, the exact number is not on record here.

The subject of assay [1] is Candida albicans. As to the kind of experiment: Inhibition of Candida albicans ATCC 44859 growth for 24 hours in vitro. The note with it: Candida albicans, ATCC 44859, 24 h; read-out: MIC. Format: functional. The procedure, abridged: (§1)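 NCCLS M27-A broth microdilution in RPMI 1640 with L-glutamine and 0.165 M MOPS, pH 7.0. Isolates kept on Sabouraud dextrose agar. Inoculum 5 × 10^3 cfu/mL final. Compounds were diluted in DMSO (≤2% final) and tested in 2-fold dilutions of 1000–0.24 µmol/L. Incubation at 35 °C, OD540 read at 24 and 48 h. MIC = 80% growth inhibition versus control; assays run twice in duplicate.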

The test system of assay [2] is Aspergillus fumigatus. Put plainly: Inhibition of Aspergillus fumigatus 231 growth for 48 hours in vitro. Format: functional. To be noted: Aspergillus fumigatus, 48 h; read-out: MIC. The procedure, abridged: (§2)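 Filamentous isolates tested by microdilution per NCCLS M27-A in RPMI 1640 plus L-glutamine, buffered with 0.165 M MOPS to pH 7.0. Final inoculum 5 × 10^3 cfu/mL. Compounds in DMSO (final ≤2%), 2-fold series over 1000–0.24 µmol/L. Plates held at 35 °C and read visually after 24 and 48 h. MIC taken as 80% inhibition of control growth; determined twice in duplicate.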

Assay [3] deals with Candida tropicalis. Put plainly: Inhibition of Candida tropicalis 156 growth for 24 hours in vitro. Format: functional. To be noted: Candida tropicalis, 24 h; read-out: MIC. The procedure, abridged:
as §1

For assay [4], the system named is Pichia kudriavzevii. As to the kind of experiment: Inhibition of Candida krusei E28 growth for 48 hours in vitro. Format: functional. The note with it: Pichia kudriavzevii, 48 h; read-out: MIC. Summed up:
as §1

The test system of assay [5] is Trichosporon beigelii. Put plainly: Inhibition of Trichosporon beigelli 1188 for 24 hours in vitro. Format: functional. To be noted: Trichosporon beigelii, 24 h; read-out: MIC. The procedure, abridged: (§3)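 Microdilution following NCCLS M27-A. Medium: RPMI 1640 with L-glutamine, 0.165 M MOPS, pH 7.0. Final inoculum 5 × 10^3 cfu/mL. Compounds dissolved in DMSO, final ≤2%, serially halved from 1000 to 0.24 µmol/L. Incubated at 35 °C and read at 24 and 48 h. MIC defined as 80% inhibition of control growth; run twice in duplicate.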

In assay [6] the test system is Pichia kudriavzevii. Put plainly: Inhibition of Candida krusei ATCC 6258 growth for 24 hours in vitro. Format: functional. The note with it: Pichia kudriavzevii, ATCC 6258, 24 h; read-out: MIC. The procedure, abridged:
as §1

The test system of assay [7] is Nakaseomyces glabratus. As to the kind of experiment: Inhibition of Candida glabrata 20/I growth for 48 hours in vitro. Format: functional. The note with it: Nakaseomyces glabratus, 48 h; read-out: MIC. Summed up: as §1
The test system of assay [8] is Clavispora lusitaniae. As to the kind of experiment: Inhibition of Candida lusitaniae 2446/I growth for 24 hours in vitro. Format: functional. To be noted: Clavispora lusitaniae, 24 h; read-out: MIC. The procedure, abridged: as §1
The nature of assay [9]: Inhibition of Trichophyton mentagrophytes 445 growth for 72 hours in vitro. The note with it: Trichophyton benhamiae, 72 h; read-out: MIC. Format: functional, Arthroderma benhamiae. Summed up:
(§4)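 Dermatophyte grown in MOPS-buffered (0.165 M, pH 7.0) RPMI 1640 containing L-glutamine, in an M27-A microdilution format. Inoculum 5 × 10^3 cfu/mL final. Compounds from DMSO stocks (≤2% final), 2-fold dilutions 1000–0.24 µmol/L. Incubated at 35 °C, growth judged visually at 72 and 120 h. MIC endpoint is 80% inhibition relative to control; measured twice in duplicate.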

Assay [10] in a line: Inhibition of Trichophyton mentagrophytes 445 growth for 120 hours in vitro. Format: functional, Arthroderma benhamiae. The note with it: Trichophyton benhamiae, 120 h; read-out: MIC. Summed up:
as §4

In assay [11] the test system is Trichosporon beigelii. As to the kind of experiment: Inhibition of Trichosporon beigelli 1188 for 48 hours in vitro. Format: functional. The note with it: Trichosporon beigelii, 48 h; read-out: MIC. The procedure, abridged:
as §3

Assay [12] concerns Candida parapsilosis. Put plainly: Inhibition of Candida parapsilosis ATCC 22019 growth for 24 hours in vitro. Format: functional. The note with it: Lodderomyces parapsilosis, ATCC 22019, 24 h; read-out: MIC. The procedure, abridged: as §1
The subject of assay [13] is Lichtheimia corymbifera. As to the kind of experiment: In vitro inhibition of Absidia corymbifera 272 growth for 48 hours. Format: functional. The note with it: Lichtheimia corymbifera, 48 h; read-out: MIC. Summed up:
as §2

Assay [14] concerns Pichia kudriavzevii. Put plainly: Inhibition of Candida krusei ATCC 6258 growth for 48 hours in vitro. Format: functional. To be noted: Pichia kudriavzevii, ATCC 6258, 48 h; read-out: MIC. The procedure, abridged: as §1
Assay [15] has as its system Clavispora lusitaniae. As to the kind of experiment: Inhibition of Candida lusitaniae 2446/I growth for 48 hours in vitro. Format: functional. To be noted: Clavispora lusitaniae, 48 h; read-out: MIC. Summed up: as §1
Assay [16] relates to Nakaseomyces glabratus. As to the kind of experiment: Inhibition of Candida glabrata 20/I growth for 24 hours in vitro. To be noted: Nakaseomyces glabratus, 24 h; read-out: MIC. Format: functional. The procedure, abridged: as §1
In assay [17] the test system is Candida albicans. Put plainly: Inhibition of Candida albicans ATCC 90028 for 24 hours in vitro. Format: functional. To be noted: Candida albicans, ATCC 90028, 24 h; read-out: MIC. Summed up:
as §1

Assay [18] deals with Lichtheimia corymbifera. Put plainly: In vitro inhibition of Absidia corymbifera 272 growth for 24 hours. To be noted: Lichtheimia corymbifera, 24 h; read-out: MIC. Format: functional. Summed up:
as §2

The test system of assay [19] is Candida albicans. As to the kind of experiment: Inhibition of Candida albicans ATCC 44859 growth for 48 hours in vitro. To be noted: Candida albicans, ATCC 44859, 48 h; read-out: MIC. Format: functional. The procedure, abridged:
as §1

The test system of assay [20] is Candida parapsilosis. Put plainly: Inhibition of Candida parapsilosis ATCC 22019 growth for 48 hours in vitro. Format: functional. The note with it: Lodderomyces parapsilosis, ATCC 22019, 48 h; read-out: MIC. Summed up: as §1
Assay [21] relates to Candida tropicalis. As to the kind of experiment: Inhibition of Candida tropicalis 156 growth for 48 hours in vitro. The note with it: Candida tropicalis, 48 h; read-out: MIC. Format: functional. The procedure, abridged: as §1
Assay [22] relates to Candida albicans. Put plainly: Inhibition of Candida albicans ATCC 90028 for 48 hours in vitro. The note with it: Candida albicans, ATCC 90028, 48 h; read-out: MIC. Format: functional. Summed up:
as §1

The subject of assay [23] is Aspergillus fumigatus. As to the kind of experiment: Inhibition of Aspergillus fumigatus 231 growth for 24 hours in vitro. Format: functional. The note with it: Aspergillus fumigatus, 24 h; read-out: MIC. Summed up: as §2
For assay [24], the system named is Pichia kudriavzevii. As to the kind of experiment: Inhibition of Candida krusei E28 growth for 24 hours in vitro. Format: functional. The note with it: Pichia kudriavzevii, 24 h; read-out: MIC. Summed up:
as §1

Consider `O=C1OC(CO)C=C1c1ccc(Cl)c(Cl)c1` (configuration not stated), for which the MIC is 62.5 µM (≈ 16.2 µg/mL) in assay [1]; 250 µM (≈ 64.8 µg/mL) in assay [2]; 250 µM (≈ 64.8 µg/mL) in [3]; 250 µM (≈ 64.8 µg/mL) in [4]; 500 µM (≈ 130 µg/mL) in assay [5]; 250 µM (≈ 64.8 µg/mL) in assay [6]. In addition, the MIC was 62.5 µM (≈ 16.2 µg/mL) in [7]; 125 µM (≈ 32.4 µg/mL) in [8]; 15.6 µM (≈ 4.05 µg/mL) in [9]; 15.6 µM (≈ 4.05 µg/mL) in assay [10]; greater than 1000 µM in [11]; 250 µM (≈ 64.8 µg/mL) in [12]. Also, the MIC in assay [13] turned out to be 125 µM (≈ 32.4 µg/mL); in [14], 250 µM (≈ 64.8 µg/mL); in assay [15], 250 µM (≈ 64.8 µg/mL); in [16], 62.5 µM (≈ 16.2 µg/mL); in assay [17], 250 µM (≈ 64.8 µg/mL); in [18] it was 125 µM (≈ 32.4 µg/mL). Besides, the MIC is 250 µM (≈ 64.8 µg/mL) in assay [19]; 500 µM (≈ 130 µg/mL) in [20]; 500 µM (≈ 130 µg/mL) in assay [21]; 500 µM (≈ 130 µg/mL) in assay [22]; 62.5 µM (≈ 16.2 µg/mL) in assay [23]; 125 µM (≈ 32.4 µg/mL) in assay [24].
Regarding `CC(=O)OCC1C=C(c2ccc(Br)cc2)C(=O)O1` (configuration not stated), the minimal inhibitory concentration (MIC) was less than 0.98 µM in assay [1]; 3.91 µM (≈ 1.22 µg/mL) in assay [2]; 7.81 µM (≈ 2.43 µg/mL) in [3]; 7.81 µM (≈ 2.43 µg/mL) in [4]; 3.91 µM (≈ 1.22 µg/mL) in assay [5]; 3.91 µM (≈ 1.22 µg/mL) in [6]. Besides, the MIC in assay [7] turned out to be 1.95 µM (≈ 0.607 µg/mL); in assay [8], 1.95 µM (≈ 0.607 µg/mL); in assay [9], 1.95 µM (≈ 0.607 µg/mL); in [10], 1.95 µM (≈ 0.607 µg/mL); in assay [11] it was 7.81 µM (≈ 2.43 µg/mL); in [12], 7.81 µM (≈ 2.43 µg/mL). In addition, the MIC in assay [13] was determined as 15.6 µM (≈ 4.86 µg/mL); in [14], 7.81 µM (≈ 2.43 µg/mL); in [15] it was 3.91 µM (≈ 1.22 µg/mL); in assay [16] it was 0.98 µM (≈ 0.305 µg/mL); in assay [17] it was 1.95 µM (≈ 0.607 µg/mL); in [18], 7.81 µM (≈ 2.43 µg/mL). In addition, the MIC turned out to be 1.95 µM (≈ 0.607 µg/mL) in assay [19]; 7.81 µM (≈ 2.43 µg/mL) in [20]; 15.6 µM (≈ 4.86 µg/mL) in [21]; 3.91 µM (≈ 1.22 µg/mL) in [22]; 0.98 µM (≈ 0.305 µg/mL) in assay [23]; 3.91 µM (≈ 1.22 µg/mL) in assay [24].
For the compound `CC(=O)OCC1C=C(c2ccc(Cl)c(Cl)c2)C(=O)O1` (configuration not stated), the MIC in assay [1] came out at 0.49 µM (≈ 0.148 µg/mL); in assay [2], 7.81 µM (≈ 2.35 µg/mL); in [3], 3.91 µM (≈ 1.18 µg/mL); in [4], 3.91 µM (≈ 1.18 µg/mL); in [5], 1.95 µM (≈ 0.587 µg/mL); in [6] it was 3.91 µM (≈ 1.18 µg/mL). In addition, the MIC in assay [7] amounted to 0.98 µM (≈ 0.295 µg/mL); in [8] it was 1.95 µM (≈ 0.587 µg/mL); in assay [9], 0.98 µM (≈ 0.295 µg/mL); in [10], 0.98 µM (≈ 0.295 µg/mL); in assay [11], 7.81 µM (≈ 2.35 µg/mL); in assay [12], 3.91 µM (≈ 1.18 µg/mL). In addition, the MIC in [13] came out at 15.6 µM (≈ 4.71 µg/mL); in assay [14] it was 7.81 µM (≈ 2.35 µg/mL); in assay [15] it was 1.95 µM (≈ 0.587 µg/mL); in [16] it was 0.98 µM (≈ 0.295 µg/mL); in assay [17] it was 3.91 µM (≈ 1.18 µg/mL); in assay [18] it was 15.6 µM (≈ 4.71 µg/mL). Further, the MIC turned out to be 3.91 µM (≈ 1.18 µg/mL) in assay [19]; 7.81 µM (≈ 2.35 µg/mL) in assay [20]; 7.81 µM (≈ 2.35 µg/mL) in assay [21]; 3.91 µM (≈ 1.18 µg/mL) in [22]; 0.98 µM (≈ 0.295 µg/mL) in [23]; 3.91 µM (≈ 1.18 µg/mL) in assay [24].
